Bioassay records from PubChem BioAssay.
An excerpt weighted towards active compounds, which were near 1.7% of everything screened.
LMPTP inh = LMPTP phosphatase inhibitors, primary screen, biochemical, fluorescence intensity, uHTS | hit rate 0.22% among 360,000 | Low molecular weight phosphotyrosine protein phosphatase (Homo sapiens), P24666 | inhibition, % at 20 µM | recombinant LMPTP-A, OMFP fluorogenic substrate;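 active = compounds that cut the enzyme signal by at least half of the control window in the single-dose screen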
Target sequence (P24666 whole entry, looked up): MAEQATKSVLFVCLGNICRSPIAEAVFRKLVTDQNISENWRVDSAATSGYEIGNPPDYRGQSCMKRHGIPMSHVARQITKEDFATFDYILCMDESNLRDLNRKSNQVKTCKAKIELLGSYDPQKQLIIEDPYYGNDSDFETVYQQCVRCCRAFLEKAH
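Test system – LMPTP-A phosphatase enzyme · Quantity – 0.625 nM LMPTP-A final · Reagent – OMFP substrate, 400 µM final · Dosing – one test concentration per compound, 20 µM, with 3% DMSO overall · Timing – 50 min enzyme reaction at room temperature, protected from light · Detection – fluorescence intensity · Controls – substrate-only low control, DMSO enzyme-plus-substrate high control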
STEP inh = STEP phosphatase inhibitors, primary screen, biochemical, fluorescence intensity, uHTS. Tyrosine-protein phosphatase non-receptor type 5 (Homo sapiens), P54829. recombinant STEP, OMFP fluorogenic substrate. inhibition, % at 20 µM. hit rate 0.25% among 360,000;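 active = inhibition at 20 µM, scaled per plate between control wells, above about 37%, limit read from the data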
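System: isolated STEP enzyme; schedule: 20 min enzyme reaction at room temperature, protected from light; medium: Bis-Tris buffer pH 6.0, 2.5 mM DTT, 0.005% Tween 20; signal: fluorescence, 480/540 nm; dosing: single compound dose of 20 µM, 1% DMSO final; also added: OMFP substrate, 25 µM final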
Scp-1 inhibitor = Scp-1 phosphatase inhibitors, primary screen, biochemical, colorimetric, uHTS | hit rate 0.88% among 340,000 | inhibition, % at 20 µM | Recombinant Scp1, phosphopeptide, malachite green phosphate absorbance | Carboxy-terminal domain RNA polymerase II polypeptide A small phosphatase 1 (Homo …;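 active = inhibition above about 50% at 20 µM, limit read from the data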
Target sequence (Q9GZU7 76-261 limits assumed): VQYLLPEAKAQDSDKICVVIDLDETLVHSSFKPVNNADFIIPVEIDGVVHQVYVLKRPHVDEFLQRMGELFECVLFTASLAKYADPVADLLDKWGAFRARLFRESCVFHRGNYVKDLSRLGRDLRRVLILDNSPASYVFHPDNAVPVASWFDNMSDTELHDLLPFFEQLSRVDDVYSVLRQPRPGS
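Incubation: 45 min enzyme reaction at room temperature / System: truncated SCP-1 phosphatase (76-261aa) / Reagent: Phospho 17-mer peptide substrate / Buffer or medium: Acidic Tris acetate buffer with magnesium and detergent / Signal: absorbance at 630 nm / Doses: one concentration, 20 µM, with 1.0% DMSO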
DNMT1 inh = human DNMT1 methyltransferase inhibitors, primary screen, biochemical, molecular beacon, fluorescence, HinP1I cleavage, uHTS | DNA (cytosine-5)-methyltransferase 1 (Homo sapiens), P26358 | inhibition (reported as % activation of signal), % at 10 µM | hit rate 0.83% among 360,000; in the data active = inhibition above about 50%
SUMO1 PPI mod = modulators of SUMO1 protein-protein interactions, primary screen, biochemical, uHTS; AID 602429, 2012; SUMO1 binding to a labelled peptide, TR-FRET, 1 h; inhibition, % at 20 µM; hit rate 0.33% among 360,000; Small ubiquitin-related modifier 1 (Homo sapiens), P63165; in the data active = inhibition above about 37%
Target sequence (P63165 whole entry, looked up): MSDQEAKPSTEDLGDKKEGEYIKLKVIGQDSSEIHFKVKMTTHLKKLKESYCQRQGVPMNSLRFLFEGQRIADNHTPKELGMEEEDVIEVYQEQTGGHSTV
Scp-1 conf = Scp-1 phosphatase inhibitors, retest, confirmation, biochemical, colorimetric, single concentration | inhibition, % at 20 µM | shares compounds with Scp-1 inhibitor | AID 540281, 2011 | recombinant SCP-1 catalytic domain, phosphate release, malachite green absorbance | hit rate 61% among 2,500
MG interference = colorimetric readout interference by compounds, confirmation, artefact control for Scp-1 inhibitor project, biochemical, single concentration. shares compounds with Scp-1 inhibitor. Colorimetric interference counterscreen, malachite green absorbance 630 nm. apparent inhibition (interference), % at 20 µM. 2,500 tested, under 10 active;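 note: compounds added after enzyme reaction finished so only phosphate colour detection is probed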
Scp1 DSF = Scp-1 binding by thermal shift, confirmation, orthogonal assay for Scp-1 inhibitor project, biophysical, differential scanning fluorimetry. hit rate 25% among 1,500. Recombinant SCP1, Sypro Orange thermal shift Tm. AID 540329, 2011. shares compounds with Scp-1 inhibitor. thermal shift relative to vanadate control, % at 40 µM;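 active = substances whose mean melting-temperature shift, as a percentage of the reference inhibitor's shift, reaches about 5.3%, limit read from the data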
Each line names hits and unclear results; the compound was inactive in the other large screens (follow-up assays come after a bar, where shown).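 Rule for the calls, unless noted: active = inhibition of at least 30% at 20 µM; inactive = the rest.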

COc1ccc(NC(=O)CN2C(=O)C(c3ccccc3)=NC23CCCCCC3)cc1	Scp-1 inhibitor 59 | Scp-1 conf inactive | MG interference inactive
CC(=O)OCC[n+]1c(C)n(-c2ccccc2)c2ccc(Cl)cc21	Scp-1 inhibitor 89.7 | Scp-1 conf inactive | MG interference inactive
O=C(CCS(=O)(=O)c1ccc(Cl)cc1)Nc1ccccc1Br	none
O=C(CN1C(=O)C(c2ccc(F)cc2)=NC12CCCC2)Nc1ccc(F)cc1	none
COc1ccc(/C=C(\NC(=O)c2ccccc2)C(=O)OC[C@@H]2CCC[N+]3(C)CCCCC23)cc1OC (some centres not stated)	Scp-1 inhibitor 102.1 | Scp-1 conf 89.2 | MG interference inactive | Scp1 DSF inactive
Cc1nnc(NC(=O)C2CC(=O)N(c3ccc4c(c3)OCCO4)C2)s1 (configuration not stated)	none
COc1ccc(CCNC(=O)c2ccc3c(=O)n(Cc4ccco4)c(=S)[nH]c3c2)cc1OC	Scp-1 inhibitor 58 | Scp-1 conf inactive | MG interference inactive
Cc1ccccc1OCCC(=O)OCC(=O)N1c2ccccc2NC(=O)C1(C)C	none
Cn1c(SCC(=O)Nc2nncs2)nnc1C1CC1	Scp-1 inhibitor 79.2 | Scp-1 conf 52.8 | MG interference inactive | Scp1 DSF 5.5
COc1cccc(/C=C(/C#N)c2ccc(F)cc2)c1OCc1cccc(C(=O)O)c1	none
COc1ccc(NC(=O)CN2C(=O)C(=O)N(C3CCCC3)C2=O)c(OC)c1	none
CSc1ccccc1NC(=O)c1cc2c(=O)n3ccccc3nc2s1	none
Cc1cc(-c2nc3cc(F)ccc3s2)ccc1N	none
O=C(O)CSc1c2c(nc3cc(C(=O)Nc4ccc(F)c(Cl)c4)ccc13)CCCC2	Scp-1 inhibitor 52.0 | Scp-1 conf 82.8 | MG interference inactive | Scp1 DSF inactive
CCOC(=O)C1=C(COC(=O)CNS(=O)(=O)c2c(F)cc(F)cc2Br)NC(=O)NC1C (configuration not stated)	none
O=C(/C=C/c1ccco1)NCC(=O)N/N=C/c1ccc(Cl)cc1	none
COC(=O)N1CCCCC1c1cc(C(=O)N2CCOCC2)no1 (configuration not stated)	none (no result: Scp-1 inhibitor)
CC[n+]1c(C)cc2c(sc3ccccc32)c1C	Scp-1 inhibitor 63.0 | Scp-1 conf inactive | MG interference inactive
Cc1ccc(-c2cc(=O)c3cc(F)ccc3[nH]2)cc1	none
Cc1ccc(S(=O)(=O)NN2C(=O)/C(=C/c3ccc(C(=O)O)cc3)SC2=S)cc1	Scp-1 inhibitor 64 | Scp-1 conf inactive | MG interference inactive
CCOc1ccc(NC(=O)c2cc3cc4ccc(OC)cc4nc3o2)cc1	Scp-1 inhibitor 55 | Scp-1 conf 41 | MG interference inactive | Scp1 DSF inactive
C[N+]1(CC(=O)OCCCc2ccccc2)CCOCC1	Scp-1 inhibitor 99.6 | Scp-1 conf 80.5 | MG interference inactive | Scp1 DSF inactive
Cc1noc(C)c1NC(=O)N(C)C[C@@H]1Oc2c(NC(=O)c3ccncc3)cccc2C(=O)N([C@H](C)CO)C[C@@H]1C	Scp-1 inhibitor 94.2 | Scp-1 conf 66.0 | MG interference inactive | Scp1 DSF inactive
N#Cc1cccc(NC(=O)CSc2sc3c(O)cc(=O)[nH]c3c2C#N)c1	LMPTP inh 69.6, Scp-1 inhibitor 50.2 | Scp-1 conf inactive | MG interference inactive
O=C(N/N=C/c1ccccn1)c1cc(-c2ccc(Br)s2)[nH]n1	Scp-1 inhibitor 67.2 | Scp-1 conf 51.9 | MG interference inactive | Scp1 DSF inactive
C=CCn1c(SCc2nc3sc(C(=O)O)c(C)c3c(=O)[nH]2)nnc1-c1ccc(C(C)(C)C)cc1	Scp-1 inhibitor 69 | Scp-1 conf 55 | MG interference inactive | Scp1 DSF inactive
O=C(CCN1C(=O)/C(=C/c2ccc3c(c2)OCO3)SC1=S)Nc1ccc(C(=O)O)cc1	LMPTP inh 92.2, Scp-1 inhibitor 84.3 | Scp-1 conf 70.8 | MG interference inactive | Scp1 DSF 8.7
CCCCCC(=O)Nc1cccc(C2=NOC3(C2)C[C@@H](C(N)=O)N(C(=O)c2ccc(OC)cc2)C3)c1 (some centres not stated)	none
CCN(CC)C(=O)Cn1c(C)c(/C=C/c2cc[n+](C)cc2)c2ccccc21	Scp-1 inhibitor 63 | Scp-1 conf inactive | MG interference inactive
Cc1ccc(C(=O)N2CCN(c3ncnc4c(C)csc34)CC2)cc1	Scp-1 inhibitor 58 | Scp-1 conf inactive | MG interference inactive
COc1ccc(-n2sc3ccccc3c2=O)cc1	none (no result: Scp-1 inhibitor)
O=C(Nc1ccc2oc(=O)ccc2c1)c1ccc(-c2ccc(Cl)cc2)o1	none
CC1CCCC(NC(=O)C2CCN(S(=O)(=O)c3cccc4nonc34)CC2)C1C (configuration not stated)	Scp-1 inhibitor 69.0 | Scp-1 conf inactive | MG interference inactive
O=C(O)c1ccc(CSc2nc3ccc(NC(=O)c4ccccc4C(=O)O)cc3s2)cc1	Scp-1 inhibitor 57.6 | Scp-1 conf 43.1 | MG interference inactive | Scp1 DSF inactive
CCCSC1=N/C(=C\c2ccc([N+](=O)[O-])o2)C(=O)S1	Scp-1 inhibitor 60.0, DNMT1 inh 93.4, SUMO1 PPI mod 61.8 | Scp-1 conf 71.8 | MG interference inactive | Scp1 DSF 11.3
Nn1c(SCC(=O)NCCc2ccc(F)cc2)nnc1C1CCCCC1	none
CCCS(=O)(=O)NC(=O)C1(C)CCCN(C(=O)c2ccccc2OC)C1 (configuration not stated)	none (no result: Scp-1 inhibitor)
C[C@H](NC(=O)c1[nH]cnc1C(=O)N[C@@H](C)CO)c1ccccc1	none (no result: Scp-1 inhibitor)
